From PubChem BioAssay
Only some compounds are listed: those with a hit (about 3.1% of all), similar ones and a draw of the others.
OX1R antag-1: OX1R (human) antagonism. OX1R-expressing cells, FRET antagonist read-out. inhibition, % at 6.6 µM. 1.8% of 330,000 active; in the data active = inhibition mostly above about 38%, no sharp cut-off; inactive = mostly below about 40%
Target sequence (O43613 whole entry, looked up): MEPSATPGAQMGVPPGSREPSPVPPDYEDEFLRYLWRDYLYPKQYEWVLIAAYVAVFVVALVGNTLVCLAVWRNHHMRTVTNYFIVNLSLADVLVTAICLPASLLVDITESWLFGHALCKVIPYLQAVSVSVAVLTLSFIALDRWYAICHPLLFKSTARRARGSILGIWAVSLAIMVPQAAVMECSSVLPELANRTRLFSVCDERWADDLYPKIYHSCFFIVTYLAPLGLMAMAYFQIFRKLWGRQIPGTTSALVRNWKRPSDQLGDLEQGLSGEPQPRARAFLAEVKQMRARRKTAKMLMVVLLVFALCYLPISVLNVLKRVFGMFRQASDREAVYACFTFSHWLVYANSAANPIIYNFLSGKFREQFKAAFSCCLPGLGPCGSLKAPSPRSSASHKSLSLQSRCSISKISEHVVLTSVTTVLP
CHO parental Ca: signal in parental CHO cells, OX1R antagonist counter-screen | parental CHO-K1, ATP-induced calcium, Fluo-8 fluorescence | inhibition, % at 5.6 µM | 0.63% of 330,000 active | AID 463079;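 active = inhibition above that plate's mean sample inhibition plus 3 SD, cut at about 26% in these data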
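Test system: untransfected parental CHO cell line; also added: ATP stimulus; dosing: 5.6 µM, single dose; signal: calcium-sensitive Fluo-8 fluorescence; measure: percent inhibition of ATP-evoked calcium rise, normalized to controls; benchmarks: low control ATP plus DMSO, high control DMSO only; replication: one well per compound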
GalR3 antagonist: antagonists of human GalR3; O60755; HEK293 GalR3-CNG cAMP membrane potential fluorescence; galR3 body fused to GalR1 C-terminus; inhibition, % at 3 µM; 0.44% of 360,000 active;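 active = inhibition above the screen-wide average plus 3 SD, cut at about 13% in these data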;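 note: forskolin and galanin both at EC90 stimulate the cells; cAMP rise reported by CNG channel membrane potential dye signal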
Target sequence (O60755 1-299 limits assumed): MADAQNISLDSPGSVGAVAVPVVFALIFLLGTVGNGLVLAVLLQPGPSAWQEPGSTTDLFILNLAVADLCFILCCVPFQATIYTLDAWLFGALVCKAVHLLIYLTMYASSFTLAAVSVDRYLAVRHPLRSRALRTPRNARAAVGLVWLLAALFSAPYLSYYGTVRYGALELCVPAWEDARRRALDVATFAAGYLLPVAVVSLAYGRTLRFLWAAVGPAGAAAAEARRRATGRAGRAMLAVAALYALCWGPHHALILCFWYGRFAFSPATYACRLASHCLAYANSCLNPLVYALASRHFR
GPR7 antagonist: human neuropeptides B/W receptor 1 antagonism; AID 1861; GPR7-expressing cells, fluorescence antagonist assay; P48145; 1.1% of 290,000 active; inhibition, % at 4.4 µM; in the data active = inhibition above about 16%, passing the limit was not always enough;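 note: cells stimulated with the agonist NPW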
OX1R antag-2: blocks the human orexin 1 receptor. CHO/OX1R cells, Fluo-8 calcium fluorescence, orexin A. 0.43% of 330,000 active. inhibition, % at 5 µM;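 active = inhibition above its plate's threshold, mean inhibition of all tested compounds on the plate plus 3 SD, cut at about 37% in these data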
GPR7 antag conf: human GPR7 antagonism, confirmation assay; GPR7-expressing cells, calcium fluorescence antagonist mode; 52% of 2,400 active; shares compounds with GPR7 antagonist; AID 1952; inhibition, % at 4.4 µM; in the data active = inhibition above about 24%;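 note: stimulated with the GPR7 agonist NPW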
MCHR1 antagonist: counter-screen for GPR7 antagonists: antagonists of human MCHR1 | inhibition, % at 4.4 µM | MCHR1-expressing cells, fluorescence antagonist assay | shares compounds with GPR7 antagonist | 62% of 2,400 active; in the data active = inhibition above about 22%
OX1R Fluo8 conf: OX1R (human) antagonism, confirmed. CHO/OX1R cells, orexin A calcium Fluo-8 fluorescence. 38% of 1,100 active. shares compounds with OX1R antag-2. inhibition, % at 5 µM; in the data active = inhibition above about 29%
CHO Ca triplic: signal in parental CHO cells, OX1R antagonist counter-screen; shares compounds with OX1R antag-2; parental CHO-K1, ATP-induced calcium, Fluo-8 fluorescence; inhibition, % at 5.6 µM; 9.3% of 1,100 active; AID 492965;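 active = inhibition above a per-plate limit, the mean inhibition of that plate's test compounds plus 3 SD, cut at about 25% in these data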
OX1R HTRF confirm: OX1R (human) antagonism, HTRF confirmed | shares compounds with OX1R antag-1 | OX1R-expressing cells, HTRF antagonist assay | inhibition, % at 6.6 µM | 49% of 1,800 active | AID 492964; in the data active = inhibition above about 55%;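 note: CHO cells expressing OX1R stimulated with orexin A at about EC80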
CHO-K1 HTRF cnt: signal in parental CHO-K1 cells, OX1R antagonist counter-screen | HTRF counterscreen | AID 493232 | inhibition, % at 6.6 µM | shares compounds with OX1R antag-1 | 48% of 1,800 active; in the data active = inhibition above about 17%
GalR3 antag conf: GalR3 (human) antagonism, confirmation | shares compounds with GalR3 antagonist | HEK293 GalR3 CNG cAMP biosensor, membrane potential fluorescence; galR3 fused to GalR1 carboxy tail; challenged with forskolin and galanin at EC90 | inhibition, % at 3 µM | 59% of 1,600 active;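 active = inhibition above the primary screen's cutoff, the mean inhibition of all screened compounds plus 3 SD, cut at about 13% in these data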
CNG parental: acts as nonspecific agonist in parental HEK-CNG cells; shares compounds with GalR3 antagonist; HEK293-CNG parental cells, cAMP membrane potential fluorescence; normalised: DMSO wells 0%, forskolin wells 100%; activation, % at 3 µM; 10% of 1,600 active; in the data active = activation above about 1.3%
Of the large screens only hits and unclear results are named; the others gave an inactive call (follow-up assays come after a bar, where shown).

CC(C)CCn1c(N)c(C(=O)OCC2CCCO2)c2nc3ccccc3nc21 (stereo not given)	none
Cc1ccccc1N1C(=O)CC(=O)N(c2ccccc2C)C1=O	none
CCCCCCC(=O)c1c(O)n(-c2ccc(OC)cc2)c(=O)[nH]c1=O (tested in a mixture with another compound)	none
COC(=O)C1=C(c2ccc(OCc3ccccc3)cc2)C[C@@H]2CC[C@H]1N2C(=O)NCCCCc1ccccc1	none (no result: OX1R antag-1, CHO parental Ca, GPR7 antagonist, OX1R antag-2)
O=c1[nH]c(=O)n(-c2ccccc2)c(O)c1/C=C/C=Nc1ccccc1	none
CCCCOc1ccc(CCN)cc1Cl	GPR7 antagonist 29 | GPR7 antag conf 26 | MCHR1 antagonist 30
CC(=O)N1CN2CN(C(C)=O)CC(C(=O)c3ccc([N+](=O)[O-])cc3)(C2)C1	OX1R antag-1 93 | OX1R HTRF confirm 58 | CHO-K1 HTRF cnt 52
CC(=O)N1CN2CN(C(C)=O)CC(C(=O)c3ccccc3)(C2)C1	none
O=C(NCCN1CCC2(CC1)C(=O)NCN2c1ccccc1)c1cc(C(F)(F)F)ccc1C(F)(F)F	none (no result: OX1R antag-1, CHO parental Ca, GPR7 antagonist, OX1R antag-2)
O=[N+]([O-])c1ccc(N2CCCC2)c2ccncc12	OX1R antag-1 87 | OX1R HTRF confirm inactive | CHO-K1 HTRF cnt 69
CN(C)P1(N(C)C)=Nc2c(c(N)nn2C)C(c2ccccc2)=N1	OX1R antag-2 89 | OX1R Fluo8 conf inactive | CHO Ca triplic inactive
COc1cc(C)c(CNCCc2c[nH]c3ccccc23)cc1C	GPR7 antagonist 38 | GPR7 antag conf inactive | MCHR1 antagonist 55
CCOc1cccc(CNCCc2c(C)[nH]c3ccc(OC(F)(F)F)cc23)c1O	CHO parental Ca 85, GalR3 antagonist 72, GPR7 antagonist 53, OX1R antag-2 55 | GPR7 antag conf 84 | MCHR1 antagonist 95 | GalR3 antag conf 96 | CNG parental inactive
OC1CN2CCCC(O)C2C1O (stereo not given)	none (no result: OX1R antag-1, CHO parental Ca, GPR7 antagonist, OX1R antag-2)
CCOC(=O)C(O)(c1ccc(NC(=S)NC(=O)c2ccc(Cl)cc2Cl)c(C)c1)C(F)(F)F (stereo not given)	CHO parental Ca 50, GalR3 antagonist 45, GPR7 antagonist 88, OX1R antag-2 47 | GPR7 antag conf 93 | MCHR1 antagonist 97 | GalR3 antag conf 50 | CNG parental inactive
CC(=O)c1ccc(OCC(=O)N2CCCC(N(C)Cc3ccccc3)C2)cc1 (stereo not given)	none
CCCCn1c(N)c(C(=O)OCC2CCCO2)c2nc3ccccc3nc21 (stereo not given)	OX1R antag-1 100, OX1R antag-2 78 (no result: GalR3 antagonist) | OX1R Fluo8 conf inactive | CHO Ca triplic inactive | OX1R HTRF confirm inactive | CHO-K1 HTRF cnt inactive
CCOC(=O)C(O)(c1ccc(NC(=O)Oc2ccccc2)cc1)C(F)(F)F (stereo not given)	none
CCc1ccccc1NC(=O)CNC1CCCCC1	GPR7 antagonist 25 | GPR7 antag conf inactive | MCHR1 antagonist inactive
CCOC(=O)C(NC(=O)CC)(Nc1ccc(C(O)(C(=O)OCC)C(F)(F)F)cc1C)C(F)(F)F (stereo not given)	none
COc1ccc(-n2c(O)c(/C=C/C=Nc3ccccc3)c(=O)[nH]c2=O)cc1	OX1R antag-2 45 | OX1R Fluo8 conf inactive | CHO Ca triplic 32
Cc1ccc2ccccc2c1NC(=O)CNC1CCCCC1	none
CCOC(=O)C(O)(c1ccc(NC(=S)NC(=O)c2ccc(Cl)cc2Cl)cc1)C(F)(F)F (stereo not given)	CHO parental Ca 57, GPR7 antagonist 60, OX1R antag-2 71 | GPR7 antag conf 86 | MCHR1 antagonist 93
CCN(CC)c1ccc(/C=C/[N+](=O)[O-])cc1	CHO parental Ca 51, GPR7 antagonist 22, OX1R antag-2 53 | GPR7 antag conf 55 | MCHR1 antagonist 84
CCOc1ccc(-c2cc(C)[n+](CCc3ccc(OC)c(OC)c3)c(-c3ccc(OCC)cc3)c2)cc1	GPR7 antagonist 54 (no result: OX1R antag-1, CHO parental Ca, OX1R antag-2) | GPR7 antag conf 66 | MCHR1 antagonist 61
CCOC(=O)CNC(=O)N1Cc2cc(-c3ccc(OC)cc3)ccc2-n2nncc2C1	none (no result: OX1R antag-1, CHO parental Ca, GPR7 antagonist, OX1R antag-2)
COC(=O)C(O)(c1ccc(NC(=O)NC2CCCCC2)cc1)C(F)(F)F (stereo not given)	none
CCn1cc(C=C2C(=O)N(C)C(=O)N(C)C2=O)c2ccccc21	GPR7 antagonist 32 | GPR7 antag conf inactive | MCHR1 antagonist inactive
CC(=O)c1cn(CC(=O)NCCc2c[nH]c3ccccc23)c2ccccc12	GalR3 antagonist 18, GPR7 antagonist 25 | GPR7 antag conf inactive | MCHR1 antagonist 51 | GalR3 antag conf 58 | CNG parental inactive
COC(=O)C(O)(c1ccc(NC(=S)NC(=O)c2ccc(Cl)cc2Cl)cc1)C(F)(F)F (stereo not given)	GPR7 antagonist 33 | GPR7 antag conf 56 | MCHR1 antagonist 60
CC1N=C(c2ccccc2Cl)c2cc(Br)ccc2NC1=O (stereo not given)	none
COC(=O)C1=C(c2ccc(F)cc2OCc2ccccc2)C[C@@H]2CC[C@H]1N2C(=O)NCCOc1ccccc1Cl	OX1R antag-2 56 (no result: GPR7 antagonist) | OX1R Fluo8 conf inactive | CHO Ca triplic inactive
Cc1ccc(C)c(NP(=O)(Oc2ccccc2)Oc2ccccc2)c1	OX1R antag-1 42, OX1R antag-2 81 | OX1R Fluo8 conf inactive | CHO Ca triplic inactive | OX1R HTRF confirm 58 | CHO-K1 HTRF cnt inactive
C[C@]12CCC3C(CC[C@H]4C[C@H](O)[C@H](O)C[C@]34C)C1CC[C@@H]2O (stereo not given in full)	none (no result: OX1R antag-1, CHO parental Ca, GPR7 antagonist, OX1R antag-2)
